Results as given in ChEMBL document CHEMBL1131429, “Nitrogen-carbon-linked (azolylphenyl)oxazolidinones with potent antibacterial activity against the fastidious gram-negative organisms Haemophilus influenzae and Moraxella catarrhalis” (J Med Chem, 1998).
≈ marks a conversion by molar mass, not a printed value.

Columns and labels:
Haemophilus influenzae = assay: The compound was evaluated for its anti-bacterial activity against Haemophilus influenzae UC 30063; assay type: functional
Method in brief: (§1)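 MICs were determined by standard agar dilution against a panel of Gram-positive and Gram-negative isolates.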

Moraxella catarrhalis = assay: The compound was evaluated for its anti-bacterial activity against Moraxella catarrhalis UC 30610; assay type: functional; method in brief: as §1
[1] = test system: Staphylococcus epidermidis; assay: The compound was evaluated for its anti-bacterial activity against methicillin resistant Staphylococcus epidermidis; assay type: functional
Method in brief: (§2)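 MIC determined in vitro by standard agar dilution against bacterial isolates.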

Staphylococcus aureus [2] = assay: The compound was evaluated for its anti-bacterial activity against methicillin resistant Staphylococcus aureus; assay type: functional; method in brief: as §2
Staphylococcus aureus [3] = assay: The compound was evaluated for its anti-bacterial activity against methicillin susceptible Staphylococcus aureus; assay type: functional; method in brief: as §2
Streptococcus pneumoniae [4] = assay: The compound was evaluated for its anti-bacterial activity against Streptococcus pneumoniae UC 9912; assay type: functional; method in brief: as §1
Staphylococcus aureus [5] = assay: The compound was evaluated for its control effective dose against Staphylococcus aureus UC 9213; assay type: functional
Staphylococcus aureus [6] = assay: The compound was evaluated for its effective dose against Staphylococcus aureus UC 9213; assay type: functional
Enterococcus faecalis = assay: The compound was evaluated for its anti-bacterial activity against Enterococcus faecalis UC 9217; assay type: functional; method in brief: as §1
[7] = terminal disposition half-life was evaluated in male Dawley rats at a dose of 46.8 mg/kg when taken peroral; assay type: ADME, organism-based; parameters: dose 46.8 mg/kg, route oral; conditions: Sprague-Dawley, rat, in vivo, po
Method in brief: (§3)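 Single intravenous or oral doses were given to male Sprague-Dawley rats (n = 3), with plasma sampled to give Cmax and tmax. Vss was calculated as dose·AUMC/AUC², clearance as dose/AUC, and F as (AUC/dose)po/(AUC/dose)iv × 100, assuming linear PK. t1/2β is the harmonic mean terminal half-life. The oral entries show the iv half-life because the po half-life was not calculable.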

[8] = Steady-state volume of distribution was evaluated in male Dawley rats at a dose of 9.0 mg/kg when taken intravenously; assay type: ADME, organism-based; parameters: dose 9 mg/kg, route intravenous; conditions: Sprague-Dawley, rat, in vivo, iv, read-out: Vss; method in brief: as §3
[9] = Absolute oral bioavailability was evaluated n male Dawley rats at a dose of 46.8 mg/kg when taken peroral; assay type: ADME, organism-based; conditions: Sprague-Dawley, rat, in vivo; method in brief: as §3
Rattus norvegicus [10] = assay: Dawley rats at a dose of 46.8 mg/kg when taken peroral; assay type: functional; conditions: route oral; method in brief: as §3
Rattus norvegicus [11] = assay: Dawley rats at a dose of 9.0 mg/kg when taken intravenously; assay type: functional; conditions: route intravenous; method in brief: as §3
[12] = Cmax was evaluated in male Dawley rats at a dose of 46.8 mg/kg when taken perorally; assay type: ADME, organism-based; parameters: dose 46.8 mg/kg, route oral; conditions: Sprague-Dawley, rat, in vivo, po; method in brief: as §3
[13] = Cmax was evaluated in male Dawley rats at a dose of 9.0 mg/kg when taken intravenously; assay type: ADME, organism-based; parameters: dose 9 mg/kg, route intravenous; conditions: Sprague-Dawley, rat, in vivo, iv; method in brief: as §3
[14] = tmax was evaluated in male Dawley rats at a dose of 46.8 mg/kg when taken perorally; assay type: ADME, organism-based; parameters: dose 46.8 mg/kg, route oral; conditions: Sprague-Dawley, rat, in vivo, po; method in brief: as §3
Streptococcus pneumoniae [15] = assay: The compound was evaluated for its control effective dose against Streptococcus pneumoniea UC 15087; assay type: functional
Streptococcus pneumoniae [16] = assay: The compound was evaluated for its effective dose against Streptococcus pneumoniea UC 15087; assay type: functional
[17] = terminal disposition half-life was evaluated in male Dawley rats at a dose of 9.0 mg/kg when taken intravenously; assay type: ADME, organism-based; parameters: dose 9 mg/kg, route intravenous; conditions: Sprague-Dawley, rat, in vivo, iv; method in brief: as §3
[18] = steady-state volume of distribution was evaluated in male Dawley rats; assay type: ADME, organism-based; conditions: Sprague-Dawley, rat, in vivo, read-out: Vss; method in brief: as §3
[19] = terminal disposition half-life was evaluated in male Dawley rats at 9.9 mg/kg when taken intravenously; assay type: ADME, organism-based; parameters: dose 9.9 mg/kg, route intravenous; conditions: Sprague-Dawley, rat, in vivo, iv; method in brief: as §3
[20] = terminal disposition half-life was evaluated in male Dawley rats at a dose of 42.9 mg/kg when taken peroral; assay type: ADME, organism-based; parameters: dose 42.9 mg/kg, route oral; conditions: Sprague-Dawley, rat, in vivo, po; method in brief: as §3
[21] = Absolute oral bioavailability was evaluated n male Dawley rats at a dose of 42.9 mg/kg when taken peroral; assay type: ADME, organism-based; conditions: Sprague-Dawley, rat, in vivo; method in brief: as §3
Rattus norvegicus [22] = assay: Dawley rats 9.9 mg/kg when taken intravenously; assay type: functional; conditions: route intravenous; method in brief: as §3
Rattus norvegicus [23] = assay: Dawley rats at a dose of 42.9 mg/kg when taken peroral; assay type: functional; conditions: route oral; method in brief: as §3
[24] = Cmax was evaluated in male Dawley rats at a dose of 42.9 mg/kg when taken perorally; assay type: ADME, organism-based; parameters: dose 42.9 mg/kg, route oral; conditions: Sprague-Dawley, rat, in vivo, po; method in brief: as §3
[25] = Cmax was evaluated in male Dawley rats at a dose of 9.9 mg/kg when taken intravenously; assay type: ADME, organism-based; parameters: dose 9.9 mg/kg, route intravenous; conditions: Sprague-Dawley, rat, in vivo, iv; method in brief: as §3
Rattus norvegicus [26] = assay: tmax was evaluated in male Dawley rats at a dose of 42.9 mg/kg when taken perorally; assay type: functional, organism-based; parameters: dose 42.9 mg/kg; method in brief: as §3
[27] = Steady-state volume distribution was evaluated in male Dawley rats at a dose of 10 mg/kg when taken intravenously; assay type: ADME, organism-based; parameters: dose 10 mg/kg, route intravenous; conditions: Sprague-Dawley, rat, in vivo, iv, read-out: Vss
Rattus norvegicus [28] = assay: Dawley rats at a dose of 10 mg/kg when taken intravenously; assay type: functional; conditions: route intravenous
[29] = Cmax was evaluated in male Dawley rats at a dose of 25 mg/kg when taken perorally; assay type: ADME, organism-based; parameters: dose 25 mg/kg, route oral; conditions: Sprague-Dawley, rat, in vivo, po
Rattus norvegicus [30] = assay: tmax was evaluated in male Dawley rats at a dose of 25 mg/kg when taken perorally; assay type: functional, organism-based; parameters: dose 25 mg/kg

Row | Compound | MIC (Haemophilus influenzae) [µg/mL] | MIC (Moraxella catarrhalis) [µg/mL] | MIC [1] [µg/mL] | MIC (Staphylococcus aureus [2]) [µg/mL] | MIC (Staphylococcus aureus [3]) [µg/mL] | MIC (Streptococcus pneumoniae [4]) [µg/mL] | ED50 (Staphylococcus aureus [5]) [mg/kg/day] | ED50 (Staphylococcus aureus [6]) [mg/kg/day] | MIC (Enterococcus faecalis) [µg/mL] | other results
1 | CC(=O)NC[C@H]1CN(c2ccc(-n3ccc(/C=N\O)c3)c(F)c2)C(=O)O1 | 4 (≈ 11.1 µM) | 1 (≈ 2.78 µM) | 0.25 (≈ 0.694 µM) | 0.5 (≈ 1.39 µM) | 1 (≈ 2.78 µM) | < 0.125 | 2.6 | 5.5 | 0.5 (≈ 1.39 µM) | –
2 | CC(=O)NC[C@H]1CN(c2ccc(-n3cc(C#N)cn3)c(F)c2)C(=O)O1 | 4 (≈ 11.7 µM) | 2 (≈ 5.83 µM) | < 0.125 | 0.5 (≈ 1.46 µM) | 0.5 (≈ 1.46 µM) | < 0.125 | 3.3 | 1.2 | 0.5 (≈ 1.46 µM) | half-life [7]: 5.35 h; Vd [8]: 0.43 L/kg; bioavailability [9]: 80%; CL/F (Rattus norvegicus [10]): 1.25 mL/min/kg; CL/F (Rattus norvegicus [11]): 1.04 mL/min/kg; Cmax [12]: 29.4 µM; Cmax [13]: 29.2 µM; Tmax [14]: 4 h; ED50 (Streptococcus pneumoniae [15]): 3.2 mg/kg/day; ED50 (Streptococcus pneumoniae [16]): 0.35 mg/kg/day; half-life [17]: 5.35 h
3 | CN[C@H](CC(C)C)C(=O)N[C@H]1C(=O)N[C@@H](CC(N)=O)C(=O)N[C@H]2C(=O)N[C@H]3C(=O)N[C@H](C(=O)N[C@H](C(=O)O)c4cc(O)cc(O)c4-c4cc3ccc4O)[C@H](O)c3ccc(c(Cl)c3)Oc3cc2cc(c3O[C@@H]2O[C@H](CO)[C@@H](O)[C@H](O)[C@H]2O[C@H]2C[C@](C)(N)[C@H](O)[C@H](C)O2)Oc2ccc(cc2Cl)[C@H]1O [VANCOMYCIN] | > 32 | > 32 | – | – | – | 0.5 (≈ 0.345 µM) | – | – | – | –
4 | CC(=O)NC[C@H]1CN(c2ccc(-n3ccc(C=O)c3)c(F)c2)C(=O)O1 | 2 (≈ 5.79 µM) | 1 (≈ 2.9 µM) | < 0.125 | 0.25 (≈ 0.724 µM) | 0.25 (≈ 0.724 µM) | < 0.125 | 1.7 | >20 | 0.25 (≈ 0.724 µM) | –
5 | CC(=O)NC[C@H]1CN(c2ccc(-n3ccc(C#N)c3)c(F)c2)C(=O)O1 | 4 (≈ 11.7 µM) | 1 (≈ 2.92 µM) | < 0.125 | 0.25 (≈ 0.73 µM) | 0.5 (≈ 1.46 µM) | < 0.125 | 4 | 1.9 | 0.25 (≈ 0.73 µM) | Vd [18]: 0.52 L/kg; half-life [19]: 5.15 h; half-life [20]: 5.14 h; bioavailability [21]: 92%; CL/F (Rattus norvegicus [22]): 1.18 mL/min/kg; CL/F (Rattus norvegicus [23]): 1.43 mL/min/kg; Cmax [24]: 31 µM; Cmax [25]: 26.1 µM; Tmax (Rattus norvegicus [26]): 10 h; ED50 (Streptococcus pneumoniae [15]): 1.4 mg/kg/day; ED50 (Streptococcus pneumoniae [16]): 0.6 mg/kg/day
6 | CC(=O)NC[C@H]1CN(c2ccc(N3CCN(C(=O)CO)CC3)c(F)c2)C(=O)O1 [EPEREZOLID] | 16 (≈ 40.6 µM) | 8 (≈ 20.3 µM) | 0.5 (≈ 1.27 µM) | 1 (≈ 2.54 µM) | 4 (≈ 10.1 µM) | 0.5 (≈ 1.27 µM) | – | – | 2 (≈ 5.07 µM) | –
7 | CC(=O)NC[C@H]1CN(c2ccc(-n3cc(C(N)=O)cn3)c(F)c2)C(=O)O1 | > 16 | > 16 | 4 (≈ 11.1 µM) | – | > 16 | 0.5 (≈ 1.38 µM) | – | – | > 16 | –
8 | CC(=O)NC[C@H]1CN(c2ccc(N3CCOCC3)c(F)c2)C(=O)O1 [LINEZOLID] | 16 (≈ 47.4 µM) | 8 (≈ 23.7 µM) | 1 (≈ 2.96 µM) | – | – | – | – | – | – | Vd [27]: 0.72 L/kg; CL/F (Rattus norvegicus [28]): 10.5 mL/min/kg; Cmax [29]: 15.8 µM; Tmax (Rattus norvegicus [30]): 0.3 h
9 | CCOC(=O)c1cnn(-c2ccc(N3C[C@H](CNC(C)=O)OC3=O)cc2F)c1 | > 16 | > 16 | 2 (≈ 5.12 µM) | 4 (≈ 10.2 µM) | 4 (≈ 10.2 µM) | 1 (≈ 2.56 µM) | – | – | 4 (≈ 10.2 µM) | –
